Results taken from ChEMBL document CHEMBL5303300, “EUbOPEN Chemogenomics Library - Multiplex” (2023).
Values joined by “and” are separate entries in the source; they are usually repeats but may differ in a detail not shown here. Identical values can stand only once.

Experiments:
Fibroblast = assay: Multiplex assay against human fibroblast; format: toxicity, cell-based; details: number of replicates 2
Procedure, shortened: (§1)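 Compound was added to live cells that had been stained at seeding with Hoechst33342, BioTracker Green Microtubule Cytoskeleton Dye, MitoTracker Red and Annexin V Alexa Fluor 680, and imaging followed on a CQ1 microscope at 37°C and 5% CO2. CellPathfinder machine-learning gating divided cells into Hoechst high-intensity objects or normal cells, normal cells into healthy, pyknosed or fragmented nuclei, and pyknosed cells into mitotic or apoptotic. Tubulin, mitochondrial-mass and membrane-permeability phenotypes are per cents of healthy-nucleus cells.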

HEK-293T = assay: Multiplex assay against HEK293T; format: toxicity, cell-based; details: human, number of replicates 2; procedure, shortened: as §1
[1] = 12 h, 1 µM, compound concentration 1 uM
[2] = 12 h, 10 µM, compound concentration 10 uM
[3] = 24 h, 1 µM, compound concentration 1 uM
[4] = 24 h, 10 µM, compound concentration 10 uM
[5] = 48 h, 1 µM, compound concentration 1 uM
[6] = 48 h, 10 µM, compound concentration 10 uM

COc1ccc(NC(=O)c2ccc(-c3ccc(-c4noc(C)n4)cc3C)cc2)cc1OCCN(C)C.Cl
Population Apoptotic (%) (Fibroblast; [1]): 34% and 50%
Population Fragmented Nuclei (%) (Fibroblast; [1]): 23% and 26%
Population Healthy Nuclei (%) (Fibroblast; [1]): 60% and 51%
Population Hoechst High Intensity Objects (%) (Fibroblast; [1]): 0%
Population Mitochondria Different-Phenotype (%) (Fibroblast; [1]): 6% and 5%
Population Mitotic Cells (%) (Fibroblast; [1]): 65% and 50%
Population Normal (%) (Fibroblast; [1]): 100% and 99%
Population Pyknosed Nuclei (%) (Fibroblast; [1]): 15% and 21%
Population Tubulin-Different-Phenotype (%) (Fibroblast; [1]): 39% and 56%
Total Cell Count (Fibroblast; [1]): 247 and 176
Population Fragmented Nuclei (%) (Fibroblast; [2]): 14% and 30%
Population Healthy Nuclei (%) (Fibroblast; [2]): 29% and 48%
Population Hoechst High Intensity Objects (%) (Fibroblast; [2]): 2% and 0%
Population Membrane Permeable-Phenotype (%) (Fibroblast; [2]): 14% and 7%
Population Mitochondria Different-Phenotype (%) (Fibroblast; [2]): 29% and 25%
Population Normal (%) (Fibroblast; [2]): 97% and 100%
Population Pyknosed Nuclei (%) (Fibroblast; [2]): 56% and 20%
Population Tubulin-Different-Phenotype (%) (Fibroblast; [2]): 82% and 72%
Total Cell Count (Fibroblast; [2]): 117 and 158
Population Apoptotic (%) (Fibroblast; [3]): 46% and 65%
Population Fragmented Nuclei (%) (Fibroblast; [3]): 32% and 19%
Population Healthy Nuclei (%) (Fibroblast; [3]): 58% and 57%
Population Hoechst High Intensity Objects (%) (Fibroblast; [3]): 2% and 0%
Population Membrane Permeable-Phenotype (%) (Fibroblast; [3]): 4% and 6%
Population Mitochondria Different-Phenotype (%) (Fibroblast; [3]): 10% and 9%
Population Mitotic Cells (%) (Fibroblast; [3]): 53% and 34%
Population Normal (%) (Fibroblast; [3]): 97% and 99%
Population Pyknosed Nuclei (%) (Fibroblast; [3]): 9% and 22%
Population Tubulin-Different-Phenotype (%) (Fibroblast; [3]): 44% and 59%
Total Cell Count (Fibroblast; [3]): 288 and 170
Population Apoptotic (%) (Fibroblast; [4]): 94% and 90%
Population Fragmented Nuclei (%) (Fibroblast; [4]): 13% and 26%
Population Healthy Nuclei (%) (Fibroblast; [4]): 16% and 10%
Population Hoechst High Intensity Objects (%) (Fibroblast; [4]): 0%
Population Mitochondria Different-Phenotype (%) (Fibroblast; [4]): 38% and 83%
Population Mitotic Cells (%) (Fibroblast; [4]): 5% and 9%
Population Normal (%) (Fibroblast; [4]): 100%
Population Pyknosed Nuclei (%) (Fibroblast; [4]): 69% and 62%
Population Tubulin-Different-Phenotype (%) (Fibroblast; [4]): 72% and 66%
Total Cell Count (Fibroblast; [4]): 108 and 116
Population Apoptotic (%) (Fibroblast; [5]): 86% and 73%
Population Fragmented Nuclei (%) (Fibroblast; [5]): 25% and 32%
Population Healthy Nuclei (%) (Fibroblast; [5]): 62% and 60%
Population Hoechst High Intensity Objects (%) (Fibroblast; [5]): 0% and 1%
Population Membrane Permeable-Phenotype (%) (Fibroblast; [5]): 6% and 1%
Population Mitochondria Different-Phenotype (%) (Fibroblast; [5]): 6% and 5%
Population Mitotic Cells (%) (Fibroblast; [5]): 13% and 26%
Population Normal (%) (Fibroblast; [5]): 100% and 98%
Population Pyknosed Nuclei (%) (Fibroblast; [5]): 12% and 6%
Population Tubulin-Different-Phenotype (%) (Fibroblast; [5]): 36% and 23%
Total Cell Count (Fibroblast; [5]): 191 and 281
Population Apoptotic (%) (Fibroblast; [6]): 95% and 96%
Population Fragmented Nuclei (%) (Fibroblast; [6]): 20% and 25%
Population Healthy Nuclei (%) (Fibroblast; [6]): 15% and 7%
Population Hoechst High Intensity Objects (%) (Fibroblast; [6]): 0%
Population Mitochondria Different-Phenotype (%) (Fibroblast; [6]): 18% and 25%
Population Mitotic Cells (%) (Fibroblast; [6]): 4%
Population Normal (%) (Fibroblast; [6]): 100%
Population Pyknosed Nuclei (%) (Fibroblast; [6]): 63% and 66%
Population Tubulin-Different-Phenotype (%) (Fibroblast; [6]): 81% and 87%
Total Cell Count (Fibroblast; [6]): 102 and 112
Population Apoptotic (%) (HEK-293T; [1]): 44% and 57%
Population Fragmented Nuclei (%) (HEK-293T; [1]): 3%
Population Healthy Nuclei (%) (HEK-293T; [1]): 84% and 81%
Population Hoechst High Intensity Objects (%) (HEK-293T; [1]): 6% and 8%
Population Membrane Permeable-Phenotype (%) (HEK-293T; [1]): 3% and 4%
Population Mitochondria Different-Phenotype (%) (HEK-293T; [1]): 26% and 29%
Population Mitotic Cells (%) (HEK-293T; [1]): 55% and 42%
Population Normal (%) (HEK-293T; [1]): 93% and 91%
Population Pyknosed Nuclei (%) (HEK-293T; [1]): 11% and 15%
Population Tubulin-Different-Phenotype (%) (HEK-293T; [1]): 80% and 75%
Total Cell Count (HEK-293T; [1]): 604 and 505
Population Apoptotic (%) (HEK-293T; [2]): 83% and 80%
Population Fragmented Nuclei (%) (HEK-293T; [2]): 5% and 4%
Population Healthy Nuclei (%) (HEK-293T; [2]): 51% and 50%
Population Hoechst High Intensity Objects (%) (HEK-293T; [2]): 19% and 18%
Population Membrane Permeable-Phenotype (%) (HEK-293T; [2]): 4% and 1%
Population Mitochondria Different-Phenotype (%) (HEK-293T; [2]): 74% and 77%
Population Mitotic Cells (%) (HEK-293T; [2]): 16% and 19%
Population Normal (%) (HEK-293T; [2]): 80% and 81%
Population Pyknosed Nuclei (%) (HEK-293T; [2]): 43% and 44%
Population Tubulin-Different-Phenotype (%) (HEK-293T; [2]): 87% and 90%
Total Cell Count (HEK-293T; [2]): 326 and 269
Population Apoptotic (%) (HEK-293T; [3]): 55% and 64%
Population Fragmented Nuclei (%) (HEK-293T; [3]): 5%
Population Healthy Nuclei (%) (HEK-293T; [3]): 84% and 81%
Population Hoechst High Intensity Objects (%) (HEK-293T; [3]): 6% and 11%
Population Membrane Permeable-Phenotype (%) (HEK-293T; [3]): 6% and 3%
Population Mitochondria Different-Phenotype (%) (HEK-293T; [3]): 19%
Population Mitotic Cells (%) (HEK-293T; [3]): 44% and 35%
Population Normal (%) (HEK-293T; [3]): 93% and 88%
Population Pyknosed Nuclei (%) (HEK-293T; [3]): 10% and 13%
